Source: ChEMBL document CHEMBL5058577, “EUbOPEN Chemogenomics Library 2 (Multiplex)” (2022)

System: Fibroblast
Test: Multiplex assay against human fibroblast
Format: toxicity, cell-based
Method in brief: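 At seeding, live cells were stained with Hoechst33342, BioTracker Green Microtubule Cytoskeleton Dye, MitoTracker Red and Annexin V Alexa Fluor 680. After compound addition they were imaged on a CQ1 microscope at 37°C and 5% CO2, and CellPathfinder machine-learning gating sorted them into Hoechst high-intensity objects or normal cells, with normal cells further split into healthy, pyknosed or fragmented nuclei and pyknosed cells into mitotic or apoptotic. Tubulin, mitochondrial-mass and membrane-permeability phenotypes are given as per cents of cells with healthy nuclei.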

[1] = 12 h, 1 µM, compound concentration 1 uM, replicate 1
[2] = 12 h, 1 µM, compound concentration 1 uM, replicate 2
[3] = 12 h, 10 µM, compound concentration 10 uM, replicate 1
[4] = 12 h, 10 µM, compound concentration 10 uM, replicate 2
[5] = 24 h, 1 µM, compound concentration 1 uM, replicate 1
[6] = 24 h, 1 µM, compound concentration 1 uM, replicate 2
[7] = 24 h, 10 µM, compound concentration 10 uM, replicate 1
[8] = 24 h, 10 µM, compound concentration 10 uM, replicate 2
[9] = 48 h, 1 µM, compound concentration 1 uM, replicate 1
[10] = 48 h, 1 µM, compound concentration 1 uM, replicate 2
[11] = 48 h, 10 µM, compound concentration 10 uM, replicate 1
[12] = 48 h, 10 µM, compound concentration 10 uM, replicate 2

For `CC(C)C[C@H](CO)Nc1nc(S[C@@H](C)c2ccccc2)nc2nc(N)sc12` [AZD-8797], the “Population Apoptotic (%)” value [1] was 25%, the “Population Fragmented Nuclei (%)” value [1] was 23% and the “Population Healthy Nuclei (%)” value [1] was 62%. For the same compound, the “Population Hoechst High Intensity Objects (%)” value [1] was 1%, the “Population Membrane Permeable-Phenotype (%)” value [1] was 3% and the “Population Mitochondria Different-Phenotype (%)” value [1] was 3%. For the same compound, the “Population Mitotic Cells (%)” value [1] was 75%, the “Population Normal (%)” value [1] was 98% and the “Population Pyknosed Nuclei (%)” value [1] was 13%. The “Population Tubulin-Different-Phenotype (%)” value [1] was 23%, the “Total Cell Count” value [1] was 146 and the “Population Apoptotic (%)” value [2] was 31%. For the same compound, the “Population Fragmented Nuclei (%)” value [2] was 22%, the “Population Healthy Nuclei (%)” value [2] was 55% and the “Population Hoechst High Intensity Objects (%)” value [2] was 4%. The “Population Membrane Permeable-Phenotype (%)” value [2] was 16%, the “Population Mitochondria Different-Phenotype (%)” value [2] was 6% and the “Population Mitotic Cells (%)” value [2] was 68%. The “Population Normal (%)” value [2] was 95%, the “Population Pyknosed Nuclei (%)” value [2] was 21% and the “Population Tubulin-Different-Phenotype (%)” value [2] was 46%. For the same compound, the “Total Cell Count” value [2] was 92, the “Population Apoptotic (%)” value [3] was 38% and the “Population Fragmented Nuclei (%)” value [3] was 18%. For the same compound, the “Population Healthy Nuclei (%)” value [3] was 64%, the “Population Hoechst High Intensity Objects (%)” value [3] was 3% and the “Population Membrane Permeable-Phenotype (%)” value [3] was 0%. For the same compound, the “Population Mitochondria Different-Phenotype (%)” value [3] was 6%, the “Population Mitotic Cells (%)” value [3] was 61% and the “Population Normal (%)” value [3] was 96%. For the same compound, the “Population Pyknosed Nuclei (%)” value [3] was 17%, the “Population Tubulin-Different-Phenotype (%)” value [3] was 46% and the “Total Cell Count” value [3] was 156. For the same compound, the “Population Apoptotic (%)” value [4] was 36%, the “Population Fragmented Nuclei (%)” value [4] was 36% and the “Population Healthy Nuclei (%)” value [4] was 41%. The “Population Hoechst High Intensity Objects (%)” value [4] was 5%, the “Population Membrane Permeable-Phenotype (%)” value [4] was 10% and the “Population Mitochondria Different-Phenotype (%)” value [4] was 27%. For the same compound, the “Population Mitotic Cells (%)” value [4] was 64%, the “Population Normal (%)” value [4] was 94% and the “Population Pyknosed Nuclei (%)” value [4] was 21%. For the same compound, the “Population Tubulin-Different-Phenotype (%)” value [4] was 66%, the “Total Cell Count” value [4] was 122 and the “Population Apoptotic (%)” value [5] was 44%. The “Population Fragmented Nuclei (%)” value [5] was 15%, the “Population Healthy Nuclei (%)” value [5] was 69% and the “Population Hoechst High Intensity Objects (%)” value [5] was 1%. The “Population Membrane Permeable-Phenotype (%)” value [5] was 1%, the “Population Mitochondria Different-Phenotype (%)” value [5] was 1% and the “Population Mitotic Cells (%)” value [5] was 55%. The “Population Normal (%)” value [5] was 98%, the “Population Pyknosed Nuclei (%)” value [5] was 14% and the “Population Tubulin-Different-Phenotype (%)” value [5] was 24%. The “Total Cell Count” value [5] was 124, the “Population Apoptotic (%)” value [6] was 31% and the “Population Fragmented Nuclei (%)” value [6] was 29%. For the same compound, the “Population Healthy Nuclei (%)” value [6] was 54%, the “Population Hoechst High Intensity Objects (%)” value [6] was 0% and the “Population Membrane Permeable-Phenotype (%)” value [6] was 17%. The “Population Mitochondria Different-Phenotype (%)” value [6] was 3%, the “Population Mitotic Cells (%)” value [6] was 68% and the “Population Normal (%)” value [6] was 99%. For the same compound, the “Population Pyknosed Nuclei (%)” value [6] was 15%, the “Population Tubulin-Different-Phenotype (%)” value [6] was 46% and the “Total Cell Count” value [6] was 103. For the same compound, the “Population Apoptotic (%)” value [7] was 57%, the “Population Fragmented Nuclei (%)” value [7] was 21% and the “Population Healthy Nuclei (%)” value [7] was 66%. For the same compound, the “Population Hoechst High Intensity Objects (%)” value [7] was 1%, the “Population Membrane Permeable-Phenotype (%)” value [7] was 0% and the “Population Mitochondria Different-Phenotype (%)” value [7] was 15%. For the same compound, the “Population Mitotic Cells (%)” value [7] was 42%, the “Population Normal (%)” value [7] was 98% and the “Population Pyknosed Nuclei (%)” value [7] was 12%. The “Population Tubulin-Different-Phenotype (%)” value [7] was 38%, the “Total Cell Count” value [7] was 168 and the “Population Apoptotic (%)” value [8] was 33%. The “Population Fragmented Nuclei (%)” value [8] was 42%, the “Population Healthy Nuclei (%)” value [8] was 38% and the “Population Hoechst High Intensity Objects (%)” value [8] was 2%. For the same compound, the “Population Membrane Permeable-Phenotype (%)” value [8] was 8%, the “Population Mitochondria Different-Phenotype (%)” value [8] was 25% and the “Population Mitotic Cells (%)” value [8] was 66%. The “Population Normal (%)” value [8] was 97%, the “Population Pyknosed Nuclei (%)” value [8] was 19% and the “Population Tubulin-Different-Phenotype (%)” value [8] was 85%. The “Total Cell Count” value [8] was 126, the “Population Apoptotic (%)” value [9] was 50% and the “Population Fragmented Nuclei (%)” value [9] was 25%. For the same compound, the “Population Healthy Nuclei (%)” value [9] was 60%, the “Population Hoechst High Intensity Objects (%)” value [9] was 1% and the “Population Membrane Permeable-Phenotype (%)” value [9] was 1%. The “Population Mitochondria Different-Phenotype (%)” value [9] was 1%, the “Population Mitotic Cells (%)” value [9] was 50% and the “Population Normal (%)” value [9] was 98%. The “Population Pyknosed Nuclei (%)” value [9] was 13%, the “Population Tubulin-Different-Phenotype (%)” value [9] was 11% and the “Total Cell Count” value [9] was 135. For the same compound, the “Population Apoptotic (%)” value [10] was 47%, the “Population Fragmented Nuclei (%)” value [10] was 30% and the “Population Healthy Nuclei (%)” value [10] was 48%. The “Population Hoechst High Intensity Objects (%)” value [10] was 4%, the “Population Membrane Permeable-Phenotype (%)” value [10] was 4% and the “Population Mitochondria Different-Phenotype (%)” value [10] was 4%. The “Population Mitotic Cells (%)” value [10] was 52%, the “Population Normal (%)” value [10] was 95% and the “Population Pyknosed Nuclei (%)” value [10] was 20%. The “Population Tubulin-Different-Phenotype (%)” value [10] was 54%, the “Total Cell Count” value [10] was 95 and the “Population Apoptotic (%)” value [11] was 60%. For the same compound, the “Population Fragmented Nuclei (%)” value [11] was 25%, the “Population Healthy Nuclei (%)” value [11] was 65% and the “Population Hoechst High Intensity Objects (%)” value [11] was 2%. For the same compound, the “Population Membrane Permeable-Phenotype (%)” value [11] was 0%, the “Population Mitochondria Different-Phenotype (%)” value [11] was 13% and the “Population Mitotic Cells (%)” value [11] was 40%. The “Population Normal (%)” value [11] was 97%, the “Population Pyknosed Nuclei (%)” value [11] was 9% and the “Population Tubulin-Different-Phenotype (%)” value [11] was 35%. The “Total Cell Count” value [11] was 168, the “Population Apoptotic (%)” value [12] was 35% and the “Population Fragmented Nuclei (%)” value [12] was 45%. The “Population Healthy Nuclei (%)” value [12] was 40%, the “Population Hoechst High Intensity Objects (%)” value [12] was 1% and the “Population Membrane Permeable-Phenotype (%)” value [12] was 12%. The “Population Mitochondria Different-Phenotype (%)” value [12] was 18%, the “Population Mitotic Cells (%)” value [12] was 64% and the “Population Normal (%)” value [12] was 98%. The “Population Pyknosed Nuclei (%)” value [12] was 14%, the “Population Tubulin-Different-Phenotype (%)” value [12] was 89% and the “Total Cell Count” value [12] was 121.
